Three molecules from ChEMBL document CHEMBL1154934, “Identification of piperazine-bisamide GHSR antagonists for the treatment of obesity” (Bioorg Med Chem Lett, 2010) can be followed below.

For data set [1], the target named is T1, Growth hormone secretagogue receptor type 1 (Homo sapiens, UniProt Q92847). In words: Agonist activity at human GHSR expressed in CHO cells assessed as increase in ghrelin-induced [3H]IP accumulation at 10 uM after 1 hr by scintillation counting relative to ghrelin. The class given is functional, cell-based. The method in brief: (§1)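 CHO cells stably expressing human or rat GHSR labelled 12 h with 3H-inositol (1 µCi/mL in DMEM), then exposed to ghrelin or compound at 37 °C for 1.0 h. Lysis with 20 mM formic acid, 4 °C, 4 h. Extract taken onto SPA beads, 12 h in the dark, then radioactivity counted. IP accumulation expressed as % of maximal ghrelin response at 10, 1.0 and 0.1 µM.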

In data set [2] the target is Sodium-dependent noradrenaline transporter (Homo sapiens, UniProt P23975). In words: Inhibition of NET.
The target of another data set is D(2) dopamine receptor (Homo sapiens, UniProt P14416). In words: Inhibition of dopamine D2 receptor.
In data set [3] the target is Sodium-dependent dopamine transporter (Homo sapiens, UniProt Q01959). In words: Inhibition of DAT.
Data set [4] concerns the target Sodium-dependent serotonin transporter (Homo sapiens, UniProt P31645). In words: Inhibition of SERT.
The target in data set [5] is Growth hormone secretagogue receptor type 1 (Rattus norvegicus) (UniProt O08725). In words: Agonist activity at rat GHSR expressed in CHO cells assessed as increase in ghrelin-induced [3H]IP accumulation at 10 uM after 1 hr by scintillation counting relative to ghrelin. The class given is functional, cell-based. Put shortly: as §1
The target is the same in data set [6]. In words: Agonist activity at rat GHSR expressed in CHO cells assessed as increase in ghrelin-induced [3H]IP accumulation at 0.1 uM after 1 hr by scintillation counting relative to ghrelin. It is filed as functional, cell-based. Put shortly:
as §1

In data set [7] the target is T1, Growth hormone secretagogue receptor type 1. In words: Antagonist activity at human GHSR expressed in CHOK1 cells assessed as inhibition of ghrelin-induced intracellular calcium flux by aequorin flash luminescence assay. The class given is functional, cell-based, CHO-K1. Put shortly: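 Aequorin flash luminescence in CHO-K1 cells stably co-expressing human ghrelin receptor and aequorin. […] IC50 values are means of three determinations.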
(Calcium assays in cells follow changes in intracellular calcium, usually with a dye or a luminescent sensor.)

Data set [8] deals with T2, Alpha-2A adrenergic receptor (Homo sapiens, UniProt P08913).
T2 sequence (P08913 whole entry): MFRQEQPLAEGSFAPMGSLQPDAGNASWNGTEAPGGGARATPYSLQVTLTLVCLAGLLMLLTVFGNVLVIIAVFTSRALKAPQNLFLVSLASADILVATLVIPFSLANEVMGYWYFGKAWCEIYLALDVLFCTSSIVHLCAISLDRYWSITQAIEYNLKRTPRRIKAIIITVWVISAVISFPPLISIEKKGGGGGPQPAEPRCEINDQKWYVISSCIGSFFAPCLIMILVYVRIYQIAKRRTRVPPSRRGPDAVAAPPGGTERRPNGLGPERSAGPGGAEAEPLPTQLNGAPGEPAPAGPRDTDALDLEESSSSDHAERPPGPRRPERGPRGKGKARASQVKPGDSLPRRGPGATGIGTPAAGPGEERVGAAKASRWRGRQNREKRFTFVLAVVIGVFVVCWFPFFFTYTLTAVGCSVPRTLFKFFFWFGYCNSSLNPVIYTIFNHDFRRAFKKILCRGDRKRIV
In words: Inhibition of alpha2A adrenergic receptor.

The target in another data set is Histamine H2 receptor (Homo sapiens, UniProt P25021). In words: Inhibition of histamine H2 receptor.
The target in data set [9] is Growth hormone secretagogue receptor type 1 (Rattus norvegicus) (UniProt O08725). In words: Agonist activity at rat GHSR expressed in CHO cells assessed as increase in ghrelin-induced [3H]IP accumulation at 1 uM after 1 hr by scintillation counting relative to ghrelin. It is filed as functional, cell-based. The method in brief: as §1
The target of the next data set is Mu-type opioid receptor (Homo sapiens, UniProt P35372). In words: Inhibition of mu opioid receptor.
The target in data set [10] is Kappa-type opioid receptor (Homo sapiens, UniProt P41145). In words: Inhibition of kappa opioid receptor.
In data set [11] the target is T3, 5-hydroxytryptamine receptor 2C (Homo sapiens, UniProt P28335).
T3 sequence (P28335 whole entry): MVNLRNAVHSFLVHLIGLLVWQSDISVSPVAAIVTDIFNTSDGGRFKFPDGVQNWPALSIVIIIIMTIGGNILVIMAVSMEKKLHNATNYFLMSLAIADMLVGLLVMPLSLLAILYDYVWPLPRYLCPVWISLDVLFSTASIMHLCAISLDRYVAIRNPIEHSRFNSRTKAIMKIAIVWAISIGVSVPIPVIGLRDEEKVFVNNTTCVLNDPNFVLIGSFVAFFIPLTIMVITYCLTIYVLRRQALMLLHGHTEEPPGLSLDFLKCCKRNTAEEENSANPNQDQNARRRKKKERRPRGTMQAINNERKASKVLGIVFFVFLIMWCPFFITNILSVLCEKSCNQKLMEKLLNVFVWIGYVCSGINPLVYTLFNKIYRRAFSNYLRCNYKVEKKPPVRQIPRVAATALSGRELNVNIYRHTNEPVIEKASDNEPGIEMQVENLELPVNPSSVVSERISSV
In words: Inhibition of 5HT2C (receptor).

The target in data set [12] is Muscarinic acetylcholine receptor M3 (Homo sapiens, UniProt P20309). In words: Inhibition of muscarinic M3 receptor.
In data set [13] the target is 5-hydroxytryptamine receptor 2A (Homo sapiens, UniProt P28223). In words: Inhibition of 5HT2A (receptor).
The target in the next data set is D(3) dopamine receptor (Homo sapiens, UniProt P35462). In words: Inhibition of dopamine D3 receptor.
Data set [14] concerns the target T1, Growth hormone secretagogue receptor type 1. In words: Agonist activity at human GHSR expressed in CHO cells assessed as increase in ghrelin-induced [3H]IP accumulation at 1 uM after 1 hr by scintillation counting relative to ghrelin. It is filed as functional, cell-based. Put shortly: as §1
A short description of data set [15]: Mean residence time in rat at 2 mg/kg, iv. The class given is ADME, organism-based. Further details: dose 2 mg/kg, route intravenous. The note with it: in vivo. Put shortly: (§2)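 Rats dosed iv at 2.0 mg/kg for clearance, MRT and Vdss. Oral dosing at 0.5 mg/kg for bioavailability (F).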
A short description of data set [16]: Clearance in rat at 2 mg/kg, iv. The class given is ADME, organism-based. Set-up: dose 2 mg/kg, route intravenous. The note with it: in vivo. Put shortly:
as §2

Data set [17] can be described thus: Oral bioavailability in rat at 0.5 mg/kg. The class given is ADME, organism-based. The note with it: in vivo. The method in brief:
as §2

Data set [18] can be described thus: Inhibition of cytochrome P450. It is filed as ADME.
The nature of data set [19]: Volume of distribution at steady state in rat at 2 mg/kg, iv. The class given is ADME, organism-based. Further details: dose 2 mg/kg, route intravenous. The note with it: in vivo, read-out: Vdss.
For data set [20], the target named is Voltage-gated inwardly rectifying potassium channel KCNH2 (Homo sapiens, UniProt Q12809). In words: Inhibition of human ERG.
Data set [21] has as its target Growth hormone secretagogue receptor type 1 (Rattus norvegicus, UniProt O08725). In words: Inhibition of rat GHSR expressed in CHOK1 cells assessed as inhibition of ghrelin-induced intracellular calcium flux by aequorin flash luminescence assay. The class given is functional, cell-based, CHO-K1.
Data set [22] deals with T1, Growth hormone secretagogue receptor type 1. In words: Agonist activity at human GHSR expressed in CHO cells assessed as increase in ghrelin-induced [3H]IP accumulation at 0.1 uM after 1 hr by scintillation counting relative to ghrelin. It is filed as functional, cell-based. Put shortly:
as §1

The nature of data set [23]: Induction of growth hormone release from Sprague-Dawley rat pituitary cells at 1 uM after 20 mins by RIA assay relative to ghrelin. It is filed as functional, Pituitary gland cell. The method in brief:
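Pituitary cells from 6–8-week-old male SD rats plated on poly-D-lysine and cultured 3 days at 37 °C. Washed with DMEM assay buffer (20 mM Hepes, 0.3% BSA) and held 5 min at 37 °C. Treated with rat ghrelin or compound for 20 min, then GH release measured as % of maximal ghrelin response. Means of three determinations.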

Data set [24] in a line: Ratio of brain AUC to plasma AUC in FVB mouse. The class given is ADME, cell-free. The note with it: brain and plasma.

Chain of Sodium-dependent dopamine transporter (Q01959 whole entry): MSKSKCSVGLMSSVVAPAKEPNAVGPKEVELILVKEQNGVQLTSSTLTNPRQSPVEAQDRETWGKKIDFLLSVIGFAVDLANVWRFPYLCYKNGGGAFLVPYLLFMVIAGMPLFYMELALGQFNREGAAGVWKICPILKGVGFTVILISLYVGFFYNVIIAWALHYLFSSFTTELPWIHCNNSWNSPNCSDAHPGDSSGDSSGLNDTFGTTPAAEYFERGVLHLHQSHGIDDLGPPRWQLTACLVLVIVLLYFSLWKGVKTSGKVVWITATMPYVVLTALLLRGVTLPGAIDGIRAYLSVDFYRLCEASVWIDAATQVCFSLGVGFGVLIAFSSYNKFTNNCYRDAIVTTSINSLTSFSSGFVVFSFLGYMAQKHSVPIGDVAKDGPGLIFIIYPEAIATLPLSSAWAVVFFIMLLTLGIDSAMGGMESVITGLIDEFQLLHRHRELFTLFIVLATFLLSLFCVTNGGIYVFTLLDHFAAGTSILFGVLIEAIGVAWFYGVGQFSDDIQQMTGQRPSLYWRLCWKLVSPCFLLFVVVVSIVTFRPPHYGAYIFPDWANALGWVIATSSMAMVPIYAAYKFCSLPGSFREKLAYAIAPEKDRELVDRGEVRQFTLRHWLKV
Chain of Histamine H2 receptor (P25021 whole entry): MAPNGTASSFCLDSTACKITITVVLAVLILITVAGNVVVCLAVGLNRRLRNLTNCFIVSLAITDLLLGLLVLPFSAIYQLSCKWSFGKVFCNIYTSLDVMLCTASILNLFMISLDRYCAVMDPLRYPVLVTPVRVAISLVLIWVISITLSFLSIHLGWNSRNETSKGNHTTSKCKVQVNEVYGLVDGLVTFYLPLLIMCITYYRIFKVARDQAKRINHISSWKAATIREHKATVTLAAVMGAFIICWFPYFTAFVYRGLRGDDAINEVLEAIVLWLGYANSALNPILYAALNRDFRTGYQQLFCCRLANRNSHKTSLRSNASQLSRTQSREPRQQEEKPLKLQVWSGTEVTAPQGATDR
Chain of D(3) dopamine receptor (P35462 whole entry): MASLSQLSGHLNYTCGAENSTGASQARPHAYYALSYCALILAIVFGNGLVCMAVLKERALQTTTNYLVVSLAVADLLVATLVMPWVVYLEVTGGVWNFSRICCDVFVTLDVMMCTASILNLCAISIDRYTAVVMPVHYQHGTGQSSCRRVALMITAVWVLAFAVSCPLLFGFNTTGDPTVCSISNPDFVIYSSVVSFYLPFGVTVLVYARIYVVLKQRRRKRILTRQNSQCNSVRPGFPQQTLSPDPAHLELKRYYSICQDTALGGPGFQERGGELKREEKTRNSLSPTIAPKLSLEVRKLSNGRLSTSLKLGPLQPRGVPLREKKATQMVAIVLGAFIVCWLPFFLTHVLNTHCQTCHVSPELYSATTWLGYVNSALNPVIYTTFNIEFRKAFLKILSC
Chain of Muscarinic acetylcholine receptor M3 (P20309 whole entry): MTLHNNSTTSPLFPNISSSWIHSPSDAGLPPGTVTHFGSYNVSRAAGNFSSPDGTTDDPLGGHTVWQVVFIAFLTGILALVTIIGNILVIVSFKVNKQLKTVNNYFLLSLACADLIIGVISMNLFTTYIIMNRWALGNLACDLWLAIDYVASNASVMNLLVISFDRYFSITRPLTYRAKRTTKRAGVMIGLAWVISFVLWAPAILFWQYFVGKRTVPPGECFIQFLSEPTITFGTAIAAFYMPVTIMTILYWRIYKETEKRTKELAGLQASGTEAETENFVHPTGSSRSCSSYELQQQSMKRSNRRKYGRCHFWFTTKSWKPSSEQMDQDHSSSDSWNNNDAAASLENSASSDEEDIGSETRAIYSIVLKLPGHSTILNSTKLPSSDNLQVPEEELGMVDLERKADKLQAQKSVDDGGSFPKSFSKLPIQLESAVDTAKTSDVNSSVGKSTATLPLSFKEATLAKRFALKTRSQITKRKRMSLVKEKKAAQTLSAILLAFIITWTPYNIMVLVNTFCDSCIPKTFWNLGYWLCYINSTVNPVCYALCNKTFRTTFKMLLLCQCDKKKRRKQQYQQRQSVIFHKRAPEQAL
Chain of 5-hydroxytryptamine receptor 2A (P28223 whole entry): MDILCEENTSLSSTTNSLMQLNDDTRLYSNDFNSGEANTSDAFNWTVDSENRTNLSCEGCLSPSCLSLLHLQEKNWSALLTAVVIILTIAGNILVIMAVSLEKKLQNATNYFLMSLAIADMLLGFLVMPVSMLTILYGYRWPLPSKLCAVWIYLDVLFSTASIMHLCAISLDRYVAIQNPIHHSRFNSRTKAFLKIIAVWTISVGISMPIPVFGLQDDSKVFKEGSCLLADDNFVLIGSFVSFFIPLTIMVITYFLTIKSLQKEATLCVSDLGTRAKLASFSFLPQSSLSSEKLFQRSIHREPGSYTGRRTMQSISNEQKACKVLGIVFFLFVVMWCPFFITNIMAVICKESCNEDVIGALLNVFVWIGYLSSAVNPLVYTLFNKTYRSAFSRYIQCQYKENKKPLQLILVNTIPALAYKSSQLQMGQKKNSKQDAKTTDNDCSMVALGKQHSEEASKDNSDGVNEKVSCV
Chain of Kappa-type opioid receptor (P41145 whole entry): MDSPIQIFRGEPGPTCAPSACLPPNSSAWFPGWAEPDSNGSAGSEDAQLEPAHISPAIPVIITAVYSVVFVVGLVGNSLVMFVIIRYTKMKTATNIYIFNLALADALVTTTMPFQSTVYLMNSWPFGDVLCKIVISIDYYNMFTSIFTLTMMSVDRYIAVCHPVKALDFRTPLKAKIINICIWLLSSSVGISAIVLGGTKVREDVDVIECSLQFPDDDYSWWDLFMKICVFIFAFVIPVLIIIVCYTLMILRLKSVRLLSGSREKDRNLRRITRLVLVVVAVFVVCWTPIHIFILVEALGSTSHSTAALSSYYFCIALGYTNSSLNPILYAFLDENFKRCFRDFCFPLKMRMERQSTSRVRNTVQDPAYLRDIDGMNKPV
T1 sequence (Q92847 whole entry): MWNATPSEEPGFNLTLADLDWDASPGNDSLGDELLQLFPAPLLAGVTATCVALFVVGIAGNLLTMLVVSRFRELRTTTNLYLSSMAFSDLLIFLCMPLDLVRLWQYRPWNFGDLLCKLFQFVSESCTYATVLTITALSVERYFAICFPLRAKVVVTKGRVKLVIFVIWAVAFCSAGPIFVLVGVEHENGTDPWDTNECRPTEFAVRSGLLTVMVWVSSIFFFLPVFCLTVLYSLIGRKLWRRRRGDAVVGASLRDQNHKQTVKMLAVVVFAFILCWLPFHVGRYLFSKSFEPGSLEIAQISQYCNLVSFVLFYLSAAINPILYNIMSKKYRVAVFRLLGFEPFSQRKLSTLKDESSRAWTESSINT
Chain of Sodium-dependent noradrenaline transporter (P23975 whole entry): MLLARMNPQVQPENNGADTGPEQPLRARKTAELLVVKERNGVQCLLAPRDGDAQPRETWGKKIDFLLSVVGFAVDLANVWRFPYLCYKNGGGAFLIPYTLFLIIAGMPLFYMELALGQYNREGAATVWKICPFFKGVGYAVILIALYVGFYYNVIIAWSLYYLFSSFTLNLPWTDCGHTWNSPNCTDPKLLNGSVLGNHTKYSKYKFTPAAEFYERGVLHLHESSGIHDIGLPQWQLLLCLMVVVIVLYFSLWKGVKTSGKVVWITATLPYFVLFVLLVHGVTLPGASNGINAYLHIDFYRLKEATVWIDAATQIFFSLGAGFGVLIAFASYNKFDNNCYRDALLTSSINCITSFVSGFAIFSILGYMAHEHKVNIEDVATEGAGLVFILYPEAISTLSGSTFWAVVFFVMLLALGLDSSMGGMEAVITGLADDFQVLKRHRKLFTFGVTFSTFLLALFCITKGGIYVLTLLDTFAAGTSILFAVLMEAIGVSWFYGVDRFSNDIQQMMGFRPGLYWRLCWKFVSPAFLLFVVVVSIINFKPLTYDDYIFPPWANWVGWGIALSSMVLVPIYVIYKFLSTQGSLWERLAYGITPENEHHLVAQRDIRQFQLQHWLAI
Chain of Mu-type opioid receptor (P35372 whole entry): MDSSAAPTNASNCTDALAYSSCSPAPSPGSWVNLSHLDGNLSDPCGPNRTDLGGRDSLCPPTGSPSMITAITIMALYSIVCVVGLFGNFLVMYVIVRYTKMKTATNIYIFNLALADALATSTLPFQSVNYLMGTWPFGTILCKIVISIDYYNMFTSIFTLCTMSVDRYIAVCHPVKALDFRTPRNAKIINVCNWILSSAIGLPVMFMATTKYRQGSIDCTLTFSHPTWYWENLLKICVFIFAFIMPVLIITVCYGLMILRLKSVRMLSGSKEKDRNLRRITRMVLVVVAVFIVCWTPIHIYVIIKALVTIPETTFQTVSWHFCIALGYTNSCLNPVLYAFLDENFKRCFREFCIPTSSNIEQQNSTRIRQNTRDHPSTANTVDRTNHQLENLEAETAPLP
Chain of Sodium-dependent serotonin transporter (P31645 whole entry): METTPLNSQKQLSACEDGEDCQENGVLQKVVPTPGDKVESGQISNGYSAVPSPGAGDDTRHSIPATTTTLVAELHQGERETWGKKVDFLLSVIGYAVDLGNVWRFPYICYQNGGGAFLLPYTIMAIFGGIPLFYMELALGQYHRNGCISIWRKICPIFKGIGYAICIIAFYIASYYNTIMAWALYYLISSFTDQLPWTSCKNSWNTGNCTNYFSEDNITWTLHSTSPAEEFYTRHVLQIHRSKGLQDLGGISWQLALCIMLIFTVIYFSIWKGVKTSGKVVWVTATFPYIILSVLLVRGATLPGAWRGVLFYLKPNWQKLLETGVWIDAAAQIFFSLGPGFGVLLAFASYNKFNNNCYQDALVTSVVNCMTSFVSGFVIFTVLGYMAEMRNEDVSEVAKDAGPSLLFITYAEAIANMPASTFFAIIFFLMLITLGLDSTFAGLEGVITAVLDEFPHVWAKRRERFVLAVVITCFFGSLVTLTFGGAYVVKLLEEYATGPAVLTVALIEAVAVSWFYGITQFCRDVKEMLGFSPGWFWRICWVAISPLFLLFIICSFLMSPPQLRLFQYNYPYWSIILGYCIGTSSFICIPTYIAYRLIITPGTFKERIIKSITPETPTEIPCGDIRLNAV

Consider `O=C(c1ccc(-c2ccccc2)cc1)N1CCN(C(=O)c2ccc3cc[nH]c3c2)CC1`, for which the Activity in data set [1] was 18%; in [5], 14%; in data set [6], 24%; in data set [9] it was 14%. Moreover, the Ki (in [2]; on D(2) dopamine receptor; in [3]; in data set [4]; in [8]; on Histamine H2 receptor) was over 10 µM in each case. Moreover, the Ki (on Mu-type opioid receptor; in data set [10]; in data set [11]; in data set [12]; in data set [13]; on D(3) dopamine receptor) was over 10 µM in each case. Further, the half-inhibitory concentration (IC50) (usually the concentration that gives 50% inhibition) in [7] stood at 0.1 µM.
For `C[C@H]1CN(C(=O)c2ccc(-c3ccccc3F)cc2)CCN1C(=O)c1ccc2cc[nH]c2c1`, the Activity turned out to be 31% in data set [14]; 33% in data set [1]; 33% in data set [5]; 41% in data set [6]; 42% in data set [9]; 21% in data set [22]. In addition, in data set [23], the Activity worked out at 24%. The MRT – broadly, the average time that molecules of a dose stay in the body – in [15] came to 1.9 h. For the same molecule, the Ki (in data set [2]; at D(2) dopamine receptor; in data set [3]; in data set [4]; in data set [8]; at Histamine H2 receptor) was over 10 µM throughout. Besides, the Ki (on Mu-type opioid receptor; in data set [10]; in [11]; in data set [12]; in [13]; at D(3) dopamine receptor) was over 10 µM throughout. The clearance (usually a measure of how efficiently the substance is removed, as volume per time) in data set [16] was 35 mL/min/kg. Also, the bioavailability (as a rule, the share of a dose that reaches the circulation, judged against a reference dose that is usually intravenous) in [17] turned out to be 17%. Further, the concentration for half-maximal inhibition (IC50) in data set [18] is over 10 µM; in [7] it was 0.0091 µM; in data set [20], over 10 µM; in data set [21] it was 0.002 µM. Further, the Vd in [19] amounted to 3.7 L/kg. Also, the Kp (commonly the ratio of the level in a tissue or fluid to that in plasma or blood) in data set [24] was determined as 0.26.
`COc1cccc(-c2ccc(C(=O)N3CCN(C(=O)c4ccc5cc[nH]c5c4)[C@@H](C)C3)cc2)c1`: the Activity is 45% in data set [1], 46% in [5] and 40% in data set [23]. Besides, the Ki (in data set [2]; on D(2) dopamine receptor; in data set [3]; in data set [4]; in data set [8]; on Histamine H2 receptor) was over 10 µM each time. The Ki (at Mu-type opioid receptor; in [10]; in data set [11]; in [12]; in data set [13]; on D(3) dopamine receptor) was over 10 µM throughout. In addition, the IC50 in [7] was 0.012 µM.
